Calls of active or inactive are those of the source.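 How the source made its calls, unless noted: active means duplicate-averaged activation above buffer control mean plus 5 SD of those controls; inactive means the rest.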
How the values were obtained:
[1] = thallium flux activation in parental CHO cells, counter-screen for KCNQ1 potentiator project (AID 493006); details: parental CHO-K1 cells, FluxOR thallium flux, at 10 µM; stronger effect = higher value
Summary of the method: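 Material: parental CHO-K1 cells, FluxOR dye-loaded; Also added: Potassium/thallium depolarization pulse; Schedule: overnight 37 °C plating, 90 min dye, 20 min dark compound; Signal: kinetic FluxOR fluorescence, 10 s baseline, 110 s after stimulus.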

[2] = biological target: Potassium voltage-gated channel subfamily KQT member 1 (Homo sapiens) (UniProt P51787); assay: KCNQ1 potassium channel potentiators, confirmation, FluxOR thallium flux, CHO cells, duplicates (AID 493007;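 active means potentiation averaged over duplicate wells exceeding buffer-only control mean by more than 3 SD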); details: KCNQ1 cell line, FluxOR thallium flux fluorescence, at 10 µM; stronger effect = higher value, % of reference activator effect, buffer zero
Summary of the method: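 System: KCNQ1-expressing CHO cell line; technique: kinetic thallium influx fluorescence with FluxOR dye, 10 s baseline, 110 s post-stimulus; timing: dye 90 min then compound 20 min, both at room temperature; controls: buffer-only wells as 0% and R-L3 activator as 100%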

[3] = biological target: Potassium voltage-gated channel subfamily KQT member 2 (Rattus norvegicus) (UniProt O88943); assay: rat KCNQ2 channel potentiation, selectivity assay for KCNQ1 potentiator project, KCNQ2-CHO-K1 cells (AID 493009;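 active means mean duplicate potentiation above the buffer control mean plus 5 SD of buffer wells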;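 further: assay conditions were tuned for KCNQ1 rather than KCNQ2 modulators; signal is max minus min fluorescence divided by baseline after thallium stimulus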); details: FluxOR thallium flux fluorescence, at 10 µM; stronger effect = higher value, scaled: buffer 0, activator control 100
[4] = biological target: Potassium voltage-gated channel subfamily KQT member 1 (Homo sapiens) (UniProt P51787); assay: KCNQ1 channel current potentiators, confirmation, orthogonal assay for KCNQ1 potentiator project, IonWorks patch clamp, KCNQ1-CHO cells (AID 493184;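 active means current rise at least 3 SD above the untreated control mean in each of two repeat wells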); details: automated patch clamp current, at 10 µM; stronger effect = higher value
Summary of the method: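 Test system: KCNQ1-expressing CHO cells. Medium: pH 7.4 external bath. Probe or stimulus: voltage step from -90 mV holding to +40 mV, 2,000 ms. Compound: 10 µM final, single point. Detection: automated perforated-patch electrophysiology. Read-out: percent current increase versus pre-compound level. Repeats: two replicates.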

[5] = biological target: Potassium voltage-gated channel subfamily E member 1 (Homo sapiens) + Potassium voltage-gated channel subfamily KQT member 1 (Homo sapiens) (UniProt P15382+P51787); assay: KCNQ1/KCNE1 complex potentiators, confirmation, selectivity assay for KCNQ1 potentiator project, thallium flux, CHO-K1 KCNQ1/E1 cells (AID 493186;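 active means mean duplicate activation above the buffer control mean plus 5 SD of those controls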); details: FluxOR thallium flux, at 10 µM; stronger effect = higher value
Summary of the method: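 Material: CHO-K1 cells with KCNQ1/E1 / Timing: dye 90 min, compound 20 min, room temperature / Technique: kinetic thallium-sensitive FluxOR dye fluorescence / Read-out: percent activation scaled between buffer and R-L3 ratio signals / Replicates: tested in duplicate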

Measured: potentiation

Sequence of Potassium voltage-gated channel subfamily E member 1 (Homo sapiens) + Potassium voltage-gated channel subfamily KQT member 1 (Homo sapiens) (P51787 whole entry, looked up): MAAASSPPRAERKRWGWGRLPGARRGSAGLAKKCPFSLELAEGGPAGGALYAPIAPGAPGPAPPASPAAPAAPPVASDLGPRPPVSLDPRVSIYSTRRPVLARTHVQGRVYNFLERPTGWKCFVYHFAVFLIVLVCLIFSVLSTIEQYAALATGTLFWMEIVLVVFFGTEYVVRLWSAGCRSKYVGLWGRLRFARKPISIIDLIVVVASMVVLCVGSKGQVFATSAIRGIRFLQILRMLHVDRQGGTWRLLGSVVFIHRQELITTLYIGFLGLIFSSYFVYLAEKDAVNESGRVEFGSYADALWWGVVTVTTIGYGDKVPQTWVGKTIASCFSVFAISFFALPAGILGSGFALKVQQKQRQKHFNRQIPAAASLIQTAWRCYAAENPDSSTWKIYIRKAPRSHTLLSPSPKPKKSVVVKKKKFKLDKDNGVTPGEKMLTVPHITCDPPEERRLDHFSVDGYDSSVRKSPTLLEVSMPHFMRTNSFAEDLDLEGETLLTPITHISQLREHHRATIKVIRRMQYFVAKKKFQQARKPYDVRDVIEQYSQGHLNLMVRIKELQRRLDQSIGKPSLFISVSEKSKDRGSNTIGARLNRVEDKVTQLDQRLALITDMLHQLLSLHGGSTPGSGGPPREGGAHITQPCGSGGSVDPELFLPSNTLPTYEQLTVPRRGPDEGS
Sequence of Potassium voltage-gated channel subfamily KQT member 1 (Homo sapiens) (P51787 whole entry, looked up): as above
Sequence of Potassium voltage-gated channel subfamily KQT member 2 (Rattus norvegicus) (O88943 whole entry, looked up): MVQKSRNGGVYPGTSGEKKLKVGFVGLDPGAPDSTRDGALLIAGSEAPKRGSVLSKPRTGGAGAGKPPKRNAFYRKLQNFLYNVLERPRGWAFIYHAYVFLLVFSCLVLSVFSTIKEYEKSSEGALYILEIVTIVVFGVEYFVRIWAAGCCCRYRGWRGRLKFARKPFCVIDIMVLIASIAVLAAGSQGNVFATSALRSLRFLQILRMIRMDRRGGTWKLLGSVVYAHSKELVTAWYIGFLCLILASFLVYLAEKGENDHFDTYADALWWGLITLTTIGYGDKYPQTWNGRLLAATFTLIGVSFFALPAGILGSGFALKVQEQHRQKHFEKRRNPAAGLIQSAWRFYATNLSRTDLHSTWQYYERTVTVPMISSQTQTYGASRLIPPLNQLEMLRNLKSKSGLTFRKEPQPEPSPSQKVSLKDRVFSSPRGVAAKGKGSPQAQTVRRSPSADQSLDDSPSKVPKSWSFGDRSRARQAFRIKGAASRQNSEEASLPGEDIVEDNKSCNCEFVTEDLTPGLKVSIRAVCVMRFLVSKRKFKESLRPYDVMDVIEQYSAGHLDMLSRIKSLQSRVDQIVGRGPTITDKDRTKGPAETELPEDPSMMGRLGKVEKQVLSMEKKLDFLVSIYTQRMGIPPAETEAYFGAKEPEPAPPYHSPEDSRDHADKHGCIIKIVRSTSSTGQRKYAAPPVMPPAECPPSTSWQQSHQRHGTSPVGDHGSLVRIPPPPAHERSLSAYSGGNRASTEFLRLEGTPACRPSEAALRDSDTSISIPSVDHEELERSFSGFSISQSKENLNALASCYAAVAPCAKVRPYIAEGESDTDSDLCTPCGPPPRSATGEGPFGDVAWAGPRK

O=[N+]([O-])c1cccc(/C=N/Nc2nc(NCc3ccccc3)nc(N3CCOCC3)n2)c1O
inactive: [1] | [2] | [3] | [4] | [5]

Cc1ccc(-c2ccc(/C=C3\C(=O)ON=C3c3ccccc3)o2)c([N+](=O)[O-])c1
active: [2] 29%
inactive: [1] | [3] | [4] | [5]

COc1cc(C(=O)Nc2ccc3c(c2)nc(C)n3C)cc(OC)c1OC
inactive: [1] | [2] | [3] | [4] | [5]

CSCC(C)N1CCC(n2nccc2NC(=O)CCOc2ccccc2)CC1 (stereo not given)
inactive: [1] | [2] | [3] | [4] | [5]

Cc1cccc(C(=O)NC(=S)NNC(=O)COc2c(C)cccc2C)c1
active: [2] 29.5% | [3] 176%
inactive: [1] | [4] | [5]

CCOC(=O)C(C(=O)OCC)C(C(=O)OCC)N1CCOCC1 (stereo not given)
active: [3] 171%
inactive: [1] | [2] | [4] | [5]

Cc1ccc(OCC(=O)NNC(=S)NC(=O)C2CCCCC2)c(C)c1
active: [2] 26.5%
inactive: [1] | [3] | [4] | [5]

CC(=C/c1ccccc1)/C=N/n1c(-c2ccco2)n[nH]c1=S
inactive: [1] | [2] | [3] | [4] | [5]

O=C(O)c1cc2cc(F)ccc2[nH]1
inactive: [1] | [2] | [3] | [4] | [5]

CC(C)CC(=O)Nc1nnc(SCC(=O)NCc2ccco2)s1
inactive: [1] | [2] | [3] | [4] | [5]

Cn1cccc1/C=N/n1c(-c2ccc(Cl)cc2Cl)n[nH]c1=S
inactive: [1] | [2] | [3] | [4] | [5]

S=C(N/N=C/c1cccc2ccccc12)Nc1cccc(Cl)c1
inactive: [1] | [3] | [4] | [5]
active: [2] 59.5%

CC(=O)C[C@H]1c2cc(C(F)(F)F)ccc2S(=O)(=O)N1Cc1ccccc1
active: [2] 65.5%
inactive: [1] | [3] | [4] | [5]

CCc1ccc(-c2ccc3nnc(SC)n3n2)cc1
inactive: [1] | [2] | [3] | [4] | [5]

CC(=O)Nc1ccc(S(=O)(=O)Nc2nc3ccccc3nc2Nc2ccccc2)cc1
inactive: [1] | [2] | [3] | [4] | [5]

Cn1nnc(NC(=O)C(c2ccccc2)c2ccccc2)n1
inactive: [1] | [2] | [3] | [4] | [5]

S=c1[nH]cnc2scc(-c3ccc(Br)cc3)c12
inactive: [1] | [4] | [5]
active: [2] 32.5% | [3] 147%

COc1cccc(C2C3=C(N=c4s/c(=C\c5ccc(OCC(=O)O)cc5)c(=O)n42)c2ccccc2CC3)c1 (stereo not given)
inactive: [1] | [3] | [4] | [5]
active: [2] 53%

CCn1c(O)c(N=NC(=S)NCC2CCCO2)c2ccccc21 (stereo not given)
inactive: [1] | [2] | [3] | [4] | [5]

CC(Sc1nncs1)C(=O)NC1CCCCC1C (stereo not given)
inactive: [1] | [2] | [3] | [4] | [5]

O=C(NC(=S)NCCc1ccccc1)c1ccco1
inactive: [1] | [2] | [3] | [4] | [5]

CN1CCN(C(c2ccc(Cl)cc2)c2cc(Cl)c3cccnc3c2O)CC1 (stereo not given)
inactive: [1] | [2] | [3] | [4] | [5]

Cc1cc(NC(=O)CSCC(=O)OC(C)C(=O)N(C)Cc2ccccc2)no1 (stereo not given)
inactive: [1] | [3] | [4] | [5]
active: [2] 28%

COc1cc(OC)c(-n2cc(-c3ccc(Cl)cc3)[nH]c2=O)cc1Cl
inactive: [1] | [2] | [3] | [4] | [5]

CCn1c(=S)sc2nc(C)sc21
inactive: [1] | [2] | [3] | [4] | [5]

Oc1c(N=NC(=S)Nc2ccccc2F)c2ccccc2n1Cc1cccc(Cl)c1
inactive: [1] | [2] | [3] | [4] | [5]

CC1=NOC(=O)/C1=C\c1ccc(-c2ccc(Br)cc2)o1
inactive: [1] | [2] | [3] | [4] | [5]

COc1ccc(OC)c(NC(=S)NC(=O)c2ccc(Br)o2)c1
inactive: [1] | [2] | [3] | [4] | [5]

CCCCNC(=O)CCc1c(C)nc2c(c(C)nn2-c2ccccc2)c1C
inactive: [1] | [2] | [3] | [4] | [5]

CCOC(=O)c1ccc(-n2c(CN3CCOCC3)nc3ccc([N+](=O)[O-])cc3c2=O)cc1
inactive: [1] | [2] | [3] | [4] | [5]

From PubChem BioAssay
